# Data reported in article PMC3517082 (Molecular nutrition & food research, 2011).
# “Also recorded” adds a separate entry of the source. Like-named read-outs stand apart in the source and are kept apart here.
# Assays:
# TrxR [1] = settings: 50 μM 4-HNE for 6 hr, HeLa cells; cited from earlier work
# NF-κB [2] = settings: cited from earlier work
# [3] = cited from earlier work
# GSH [4] = settings: human endothelial cells, pretreatment; cited from earlier work
# [5] = system: human endothelial HMEC-1 cells; settings: 12.5 μM acrolein; cited from earlier work
# Trx1 = settings: cited from earlier work
# Trx2 = settings: cited from earlier work
# [6] = system: human endothelial HMEC-1 cells; assay: Protection of human endothelial cells from acrolein toxicity / cell death; type: cell-based
# glutathione reductase = settings: 25 μM acrolein, 30 min, human umbilical vein endothelial cells; cited from earlier work
# NF-κB [7] = settings: bovine endothelial cells; cited from earlier work
# ASK1 bound to Trx1 = ASK1 bound to Trx1 (Homo sapiens, UniProt P10599); assay: Immunoprecipitation of ASK1 bound to Trx1 in HMEC-1 cells; type: cell-based; settings: acrolein 30 min
# ASK1 bound to Trx1, sequence (P10599 2-105 limits assumed): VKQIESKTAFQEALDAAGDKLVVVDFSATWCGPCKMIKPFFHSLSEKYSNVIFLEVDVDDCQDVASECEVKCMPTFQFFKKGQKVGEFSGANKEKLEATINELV
# catalase = settings: 25 μM acrolein, 30 min, human umbilical vein endothelial cells; cited from earlier work
# Prx3 = settings: acrolein-treated human bronchial cells; cited from earlier work
# TrxR [8] = assay: TrxR specific activity in normal human bronchial epithelial cells; type: cell-based; settings: BEAS-2B cells, 2.5 μM acrolein, 30 min
# Method in brief: (§1)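 BEAS-2B normal human bronchial epithelial cells exposed to acrolein for 30 min, with vehicle-alone cultures as controls. Specific activity of TrxR, glutathione reductase (GSSG-R) and GAPDH determined by enzymatic assay. Significance (P < 0.01) judged against vehicle-treated cells.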
# p38 = p38 phosphorylation western blot in HMEC-1 cells; type: cell-based, human
# Method in brief: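 HMEC-1 cells treated with acrolein, with anisomycin (200 ng/ml) as a known activator and untreated cells as controls. Western blots probed with anti-phospho-p38 (Thr180/Tyr182) and anti-p38α for total p38α. 3–5 independent treatments per condition, compared against untreated control.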
# glutathione peroxidase = settings: 25 μM acrolein, 30 min, human umbilical vein endothelial cells; cited from earlier work
# Human endothelial cells = settings: 30 min; cited from earlier work
# TrxR [9] = settings: BEAS-2B cells, cited from earlier work
# Prx1 = settings: acrolein-treated human bronchial cells; cited from earlier work
# AP-1 = settings: A549 cells, reporter construct; cited from earlier work
# superoxide dismutase = settings: 25 μM acrolein, 30 min, human umbilical vein endothelial cells; cited from earlier work
# [10] = target: glutathione reductase (GSSG-R) (Homo sapiens, UniProt P00390); assay: Glutathione reductase specific activity in BEAS-2B cells; type: cell-based; settings: bronchial cells (BEAS-2B), 30 min
# glutathione reductase (GSSG-R), sequence (P00390 44-522): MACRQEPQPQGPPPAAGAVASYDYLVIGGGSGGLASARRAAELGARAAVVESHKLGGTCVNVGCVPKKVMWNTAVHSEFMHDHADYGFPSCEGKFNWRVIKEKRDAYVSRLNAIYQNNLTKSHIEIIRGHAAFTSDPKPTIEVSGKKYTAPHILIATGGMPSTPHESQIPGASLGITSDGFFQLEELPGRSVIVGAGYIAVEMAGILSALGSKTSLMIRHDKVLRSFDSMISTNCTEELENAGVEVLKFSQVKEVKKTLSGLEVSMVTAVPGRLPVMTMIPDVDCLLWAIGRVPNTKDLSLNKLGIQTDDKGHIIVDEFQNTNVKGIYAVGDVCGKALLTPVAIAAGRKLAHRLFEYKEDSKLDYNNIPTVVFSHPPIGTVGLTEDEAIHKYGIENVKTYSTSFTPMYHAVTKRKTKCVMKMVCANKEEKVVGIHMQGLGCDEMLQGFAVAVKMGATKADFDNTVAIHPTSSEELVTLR
# Method in brief: as §1
# [11] = depending on the cell type; cited from earlier work
# [12] = target: glyceraldehyde-3-phosphate dehydrogenase (GAPDH) (Homo sapiens, UniProt P04406); assay: GAPDH specific activity in BEAS-2B cells; type: cell-based; settings: 30 min acrolein
# glyceraldehyde-3-phosphate dehydrogenase (GAPDH), sequence (P04406 whole entry): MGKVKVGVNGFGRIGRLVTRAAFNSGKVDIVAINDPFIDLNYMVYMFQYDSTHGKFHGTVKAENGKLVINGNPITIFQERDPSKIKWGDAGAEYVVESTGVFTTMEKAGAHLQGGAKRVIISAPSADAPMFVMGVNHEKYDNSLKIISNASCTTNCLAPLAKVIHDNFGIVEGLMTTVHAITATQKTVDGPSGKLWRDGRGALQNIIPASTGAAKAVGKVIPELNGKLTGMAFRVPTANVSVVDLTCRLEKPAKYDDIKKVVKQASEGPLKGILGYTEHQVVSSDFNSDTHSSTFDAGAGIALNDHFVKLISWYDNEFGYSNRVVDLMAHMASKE
# Method in brief: as §1
# NF-κB [13] = settings: A549 cells; cited from earlier work
# TrxR [14] = settings: A549 cells, cited from earlier work
# JNK = JNK phosphorylation western blot in HMEC-1 cells; type: cell-based, human
# Method in brief: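 HMEC-1 endothelial cells given acrolein; anisomycin at 200 ng/ml served as positive activator, and untreated cells as reference. Immunoblots probed for phospho-JNK (Thr183/Tyr185) and with anti-pan-JNK for total JNK. n = 3–5 independent treatments for each condition.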
# Trx = settings: cited from earlier work
# TrxR [15] = settings: 25 μM acrolein for 30 min, human umbilical vein endothelial cells; cited from earlier work
# Purified TrxR = settings: 1 μM acrolein; cited from earlier work
# GSH [16] = assay: GSH levels in human endothelial cells; type: cell-based; settings: HMEC-1 cells, acrolein 30 min, recovery 1 or 2 h
# [17] = human endothelial cells, limited experiments
# [18] = 5 μM acrolein, human endothelial and bronchial epithelial cells
compound,measurement,setting,value
"CCCCCC(O)/C=C/C=O (stereo not drawn) [4-HNE, 4-hydroxynonenal]",inhibition of TrxR activity,TrxR [1],ca. 60%
O=C/C=C/c1ccccc1 [Cinnamaldehyde],effect on NF-κB activity,NF-κB [2],blocks NF-κB activity
"N[C@@H](CCC(=O)N[C@@H](CS)C(=O)NCC(=O)O)C(=O)O [GSH, reduced glutathione]",pKa of thiol,[3],8.8
CCOC(=O)CNC(=O)[C@H](CS)NC(=O)CC[C@H](N)C(=O)O [GSH-monoethyl ester],increase in GSH levels,GSH [4],64%
same,protection of cells from acrolein,[5],only a minor protection
"CC(=O)N[C@@H](CS)C(=O)O [NAC, N-acetylcysteine, reference compound]",protection of Trx1 redox state from acrolein,"Trx1; human endothelial cells, 2 hr pretreatment",partially protects
same,increase in GSH levels,GSH [4],31%
same,protection of Trx2 from acrolein,Trx2; [17],did not protect
C[S+]([O-])c1ccc(-c2nc(-c3ccncc3)c(-c3ccc(F)cc3)[nH]2)cc1 (stereo not drawn) [SB203580],protection from acrolein toxicity (Fig. 7),"[6]; HMEC-1 cells, SB203580 10 μM 2 hr pretreatment, 5 and 12.5 μM acrolein 30 min, 14 hr in fresh medium",decreases acrolein toxicity; also recorded: protects
Oc1c2ccccc2c2c3c(cccc13)N=N2 [SP600125],effect on cell death by itself,"[6]; human endothelial HMEC-1 cells, inhibitor alone",increases cell death
"C=CC=O [acrolein, Prop-2-enal]",effect on glutathione reductase,glutathione reductase,not inhibited; also recorded: unaffected
same,effect on NF-κB DNA binding,NF-κB [7],blocks NF-κB DNA binding
same,effect on reduced form of Trx1 (redox blot),Trx1; [18],eliminate the reduced forms
same,recovery of Trx1 redox state after acrolein removal,"Trx1; human endothelial cells, 4-hr acrolein-free period",modest recovery
same,"ASK1 bound to Trx1 (IP, Fig. 4)",ASK1 bound to Trx1,causes dissociation of ASK1 from Trx1
same,effect on catalase,catalase,not inhibited
same,oxidation of Prx3 to dimers,Prx3,near complete oxidation
same,effect on TrxR activity (Fig. 2),TrxR [8],markedly inhibits
same,phosphorylation of p38 (Fig. 5),p38,causes phosphorylation of p38
same,effect on glutathione peroxidase,glutathione peroxidase,not inhibited; also recorded: unaffected
same,cytotoxic concentration,Human endothelial cells,≥ 5 µM
same,effect on TrxR activity at 1 μM,TrxR [9]; 1 μM acrolein,significant inhibition
same,recovery of TrxR activity after acrolein removal,TrxR [9]; 4 hr after acrolein removal,does not recover
same,acrolein concentration that strongly inhibits TrxR activity,TrxR [9],≥ 2.5 µM
same,oxidation of Prx1 to dimers,Prx1,near complete oxidation
same,effect on AP-1 DNA binding and activity,AP-1,decreases AP-1 binding to DNA and AP-1 activity
same,effect on superoxide dismutase,superoxide dismutase,not inhibited; also recorded: unaffected
same,inhibition of glutathione reductase activity (Fig. 2),[10]; 12.5 μM acrolein,ca. 40%
same,effect on glutathione reductase activity (Fig. 2),[10]; 2.5 or 5 μM acrolein,not inhibited
same,toxicity relative to formaldehyde,[11],10-200 times
same,effect on cellular activity of glyceraldehyde phosphate dehydrogenase (Fig. 2),[12],not significantly affected
same,effect on NF-κB binding and activity,NF-κB [13],blocks both the binding and activity of NF-κB
same,inhibition of TrxR activity,TrxR [14]; 50-75 μM acrolein for 30 min,ca. 65%
same,TrxR activity recovered after acrolein removal,TrxR [14]; 2-4 hr after acrolein removal,70-100%
same,phosphorylation of JNK (Fig. 6),JNK,causes phosphorylation of JNK
same,concentration for maximal inhibition of Trx activity,Trx; A549 cancer cells,≥ 15 µM
same,recovery of Trx activity after acrolein removal,"Trx; A549 cells, 4 hr after acrolein removed",partial recovery
same,effect on reduced form of Trx2 (redox blot),Trx2; [18],eliminate the reduced forms
same,redox recovery of Trx2 after acrolein removal,Trx2; [17],not observed
same,inhibition of TrxR activity,TrxR [15],88%
same,irreversible inhibition of purified TrxR,Purified TrxR,80%
same,recovery of GSH levels once acrolein is removed (Fig. 3),GSH [16],recover quickly
